Source: ChEMBL document CHEMBL4610072, “Polyacetylenes from Oplopanax horridus and Panax ginseng: Relationship between Structure and PPARγ Activation” (J Nat Prod, 2020)

Legend:
Type in all cases: cell-based
[1] = (§1) Cytotoxicity against HEK293 cells assessed as cell viability at 3 uM after 18 hrs by luciferase assay relative to control; settings: human, HEK293 cells; read-out: Activity
Summary of the method: (§2)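 HEK293 cells calcium-phosphate co-transfected with PPARγ expression plasmid, PPRE-luciferase reporter and pEGFP-N1; 6 h later reseeded at 4 × 10^5/well in DMEM with 5% charcoal-stripped serum and given 3 μM compound for 18 h; vehicle 0.1% DMSO. After lysis, EGFP fluorescence relative to vehicle gave viability; n = 3–4, four technical replicates.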

HEK293 [2] = test: Cytotoxicity against HEK293 cells assessed as cell viability at 10 uM after 24 hrs by resazurin conversion assay; settings: human, hek293, 24 h
Summary of the method: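 HEK293 cells seeded 5 × 10^5 per well, grown overnight, then exposed to 10 μM compound in stripped DMEM for 24 h; vehicle 0.4% DMSO. Wells PBS-washed, then 10 μg/mL resazurin in PBS added for 4 h; conversion read by fluorescence (excitation 535 nm). Viability relative to vehicle; at least three experiments, four technical replicates each.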

[3] = target: T1, Peroxisome proliferator-activated receptor gamma (Homo sapiens) (UniProt P37231); test: Activation of human PPARgamma expressed in HEK293 cells assessed as maximum fold activation at 0.1 to 30 uM incubated for 18 hrs by luciferase reporter assay relative to control
T1 sequence (whole entry): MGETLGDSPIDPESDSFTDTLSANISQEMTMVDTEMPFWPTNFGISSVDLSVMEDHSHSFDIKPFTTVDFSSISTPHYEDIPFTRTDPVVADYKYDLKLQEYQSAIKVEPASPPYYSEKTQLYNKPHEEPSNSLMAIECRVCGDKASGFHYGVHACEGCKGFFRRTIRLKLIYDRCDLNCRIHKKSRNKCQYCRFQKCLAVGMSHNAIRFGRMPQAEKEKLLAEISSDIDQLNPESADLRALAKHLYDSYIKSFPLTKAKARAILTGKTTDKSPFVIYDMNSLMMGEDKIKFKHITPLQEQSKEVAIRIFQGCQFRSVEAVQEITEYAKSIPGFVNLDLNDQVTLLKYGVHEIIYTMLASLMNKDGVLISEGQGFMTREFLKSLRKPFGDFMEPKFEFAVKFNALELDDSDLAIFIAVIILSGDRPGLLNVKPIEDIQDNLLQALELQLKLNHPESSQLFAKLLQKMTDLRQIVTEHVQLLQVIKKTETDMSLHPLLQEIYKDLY

HEK293 [4] = test: as §1; settings: human, hek293, 18 h, 3 µM; summary of the method: as §2

C=C[C@@H](O)C#CC#CC/C=C\CCCCCCCCO
viability at 18 h, 3 µM [1]: > 70%
Activity (HEK293 [2]): Non-Toxic

C=C[C@@H](O)C#CC#C/C=C/[C@@H](O)CCCCCCC
Activity (HEK293 [2]): Non-Toxic

CCCCCCC/C=C\[C@H](O)C#CC#C[C@@H](O)CCO
Activity (HEK293 [2]): Non-Toxic

C=C[C@@H](O)C#CC#CCC1OC1CCCCCCC (some centres undefined)
viability at 18 h, 3 µM [1]: > 70%
Activity (HEK293 [2]): Non-Toxic

CC[C@@H](O)C#CC#C/C=C/[C@@H](O)CCCCCCCCOC(C)=O
Activity (HEK293 [2]): Non-Toxic

C=C[C@@H](O)C#CC#C[C@@H](O)/C=C\CCCCCCC [FALCARINDIOL]
Emax [3]: 3.26

C=C[C@@H](O)C#CC#CC/C=C\CCCCCCC
viability at 18 h, 3 µM [1]: > 70%
Activity (HEK293 [2]): Non-Toxic

CC(=O)OCCCCCCCC/C=C\[C@H](O)C#CC#C[C@@H](O)CCO
Activity (HEK293 [2]): Non-Toxic

C=C[C@@H](O)C#CC#C/C=C/[C@@H](O)CCCCCCCCO
Activity (HEK293 [2]): Non-Toxic

C=C[C@H](O)C#CC#C[C@@H](O)/C=C\C(O)CCCCCC (some centres undefined)
Activity (HEK293 [2]): Non-Toxic

C=CCCCCC[C@@H]1O[C@@H]1CC#CC#CC(=O)CC
Activity (HEK293 [2]): Non-Toxic

C=C[C@@H](O)C#CC#CC/C=C\CCCCCCCCOC(C)=O
viability at 18 h, 3 µM [1]: > 70%
Activity (HEK293 [2]): Non-Toxic

C=C[C@@H](O)C#CC#C/C=C/[C@@H](O)CCCCCCCCOC(C)=O
Activity (HEK293 [2]): Non-Toxic

CCCCCCC[C@H](O)/C=C/C#CC#C[C@H](O)CC
Activity (HEK293 [2]): Non-Toxic

C=C[C@H](O)C#CC#C[C@@H](O)/C=C\CCCCCCCCO
Activity (HEK293 [2]): Non-Toxic

OCCCCCCCC/C=C\[C@H](O)C#CC#C[C@@H](O)CCO
Activity (HEK293 [2]): Non-Toxic

CC[C@H](O)C#CC#C[C@@H](O)/C=C\CCCCCCCCO
Activity (HEK293 [2]): Non-Toxic

CCCCCCC(O)/C=C\[C@H](O)C#CC#C[C@@H](O)CC (some centres undefined)
Activity (HEK293 [2]): Non-Toxic

CCCCCCC[C@@H]1O[C@@H]1CC#CC#CC(=O)CC
Activity (HEK293 [2]): Non-Toxic

C=C[C@H](O)C#CC#C[C@@H](O)/C=C\CCCCCCCCOC(C)=O
Activity (HEK293 [2]): Non-Toxic

CCCCCCC/C=C\[C@H](O)C#CC#C[C@@H](O)CC [OPLOPANDIOL]
Activity (HEK293 [2]): Non-Toxic

CC[C@H](O)C#CC#C[C@@H](O)/C=C\CCCCCCCCOC(C)=O [OPLOPANDIOL ACETATE]
Activity (HEK293 [2]): Non-Toxic

C=C[C@H](O)C#CC#C[C@@H](O)/C=C\CCCCCCC
Activity (HEK293 [4]): Toxic
Activity (HEK293 [2]): Non-Toxic

CC[C@@H](O)C#CC#C/C=C/[C@@H](O)CCCCCCCCO
Activity (HEK293 [2]): Non-Toxic
